Experimental data published in PMC8760560 (iScience, 2021).
Values belong to the compound of their own block, whether it stands above or below them.

Key:
[1] = biological target: RyR1 (Sus scrofa, UniProt P16960); assay: [3H]-ryanodine binding to skeletal SR vesicles; parameters: species or system porcine
Method in brief: (§1)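 Porcine SR vesicles, skeletal (1 mg/mL, 10 nM [3H]-ryanodine) and cardiac (3 mg/mL, 7.5 nM [3H]-ryanodine), were incubated for 3 h at 37°C with test compound or 0.02% DMSO. The pH 7.0 K-PIPES buffer contained 150 mM KCl, 0.1 μM calmodulin, GSH, DTT, 1 mM EGTA and CaCl2 giving 100 nM or 30 μM free Ca2+. Non-specific binding was defined with 40 μM unlabeled ryanodine. Bound ligand was filtered and counted by scintillation, and expressed relative to DMSO. Three SR batches, triplicates.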

[2] = biological target: RyR2 (Sus scrofa, UniProt A0A5G2R1W3); assay: [3H]-ryanodine binding to cardiac SR vesicles; parameters: species or system porcine
Method in brief: as §1

[3] = tested on: cADPR-evoked Ca^2+ release; assay: cADPR-evoked Ca2+ release in sea urchin egg homogenate; type: biochemical, Strongylocentrotus purpuratus; conditions: for mode of inhibition of cADPR action: cADPR concentration-response curves at increasing inhibitor concentrations; for inhibition of cADPR-evoked Ca2+ signals: primary screen, 6 min preincubation
Method in brief: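 Primary screen in S. purpuratus egg homogenate, loaded with Ca2+ and 3 μM fluo-3 at 17°C and diluted stepwise to 1.25% over 3 h. Fluo-3 was read at ex 485/em 525 nm. Library compounds at 25 μM final were preincubated for 6 min (35 cycles), then cADPR 300 nM final was added. Screens ran in singlicate or duplicate, with Z' calculated from vehicle and cADPR responses.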

[4] = tested on: mouse embryonic stem (ES) cells; conditions: 100 μM; ref Wei et al., 2012; cited from earlier work
[5] = tested on: NAADP-evoked Ca^2+ release; conditions: data from a recent screen against NAADP action; ref Gunaratne et al., 2018; cited from earlier work
[6] = tested on: RyRs (ryanodine-evoked Ca^2+ release); assay: ryanodine-evoked Ca2+ release in sea urchin egg homogenate; type: biochemical, Strongylocentrotus purpuratus; conditions: ryanodine 100 μM
Method in brief: (§2)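 Fluo-3-loaded S. purpuratus egg homogenate (1.25%, pH 7.2 intracellular-like medium, 17°C loading) was preincubated with increasing test compound concentrations. Release was then evoked by cADPR 300 nM, caffeine 15 mM or ryanodine 100 μM, with fluorescence read at ex 485/em 525 nm. Concentration-response data came from three independent biological experiments with four technical replicates each.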

[7] = tested on: cADPR-sensitive Ca^2+ stores; type: biochemical, Strongylocentrotus purpuratus; conditions: ≤100μM
[8] = tested on: NAADP-evoked Ca^2+ release; assay: NAADP-evoked Ca2+ release in sea urchin egg homogenate; type: biochemical, Strongylocentrotus purpuratus; conditions: NAADP 200 nM; at concentrations completely inhibiting cADPR-evoked signals
[9] = tested on: RyRs (caffeine-evoked Ca^2+ release); assay: caffeine-evoked Ca2+ release in sea urchin egg homogenate; type: biochemical, Strongylocentrotus purpuratus; conditions: caffeine 15 mM
Method in brief: as §2

[10] = tested on: human induced pluripotent stem cells (iPSCs); assay: cardiomyocyte differentiation of induced pluripotent stem cells; type: cell-based; conditions: 1 μM for 5 days, versus control cultures
Method in brief: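 Human iPSCs derived from dermal fibroblasts were grown on Matrigel in mTeSR1 and differentiated by Wnt modulation (CHIR, then 5 μM IWP-4 at day 3). From day 0 they received 1 μM test compound (from a 10 mM DMSO stock) or DMSO for 23 h or 5 days. Troponin T-positive cells per Hoechst-stained nuclei were counted at day 8 or 15. Western blot troponin T was normalized to GAPDH as % vehicle. Three independent experiments, mean ± stdev.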

[11] = tested on: IP3-evoked Ca^2+ release; assay: IP3-evoked Ca2+ release in sea urchin egg homogenate; type: biochemical, Strongylocentrotus purpuratus; conditions: IP3 500 nM; at concentrations completely inhibiting cADPR-evoked signals
[12] = tested on: U2OS cells; assay: cADPR microinjection into single U2OS cells expressing GCaMP-6M; type: cell-based, human; conditions: 5 μM preincubation; cADPR 30 μM pipette concentration
Method in brief: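 U2OS cells were transfected with GCaMP-6M two days prior, seeded on collagen dishes and perfused with Ca2+-free HBSS. Cells in 5 μM test compound or 0.05% DMSO were microinjected with intracellular buffer (110 mM KCl, 10 mM NaCl, 20 mM HEPES, pH 7.2) containing vehicle or cADPR, giving about 300 nM intracellular. Spinning-disk imaging (ex 488 nm) gave peak ΔF/F0 and area under curve. Data from three independent experiments, mean ± stdev.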

RyR2, sequence (A0A5G2R1W3 20-4900): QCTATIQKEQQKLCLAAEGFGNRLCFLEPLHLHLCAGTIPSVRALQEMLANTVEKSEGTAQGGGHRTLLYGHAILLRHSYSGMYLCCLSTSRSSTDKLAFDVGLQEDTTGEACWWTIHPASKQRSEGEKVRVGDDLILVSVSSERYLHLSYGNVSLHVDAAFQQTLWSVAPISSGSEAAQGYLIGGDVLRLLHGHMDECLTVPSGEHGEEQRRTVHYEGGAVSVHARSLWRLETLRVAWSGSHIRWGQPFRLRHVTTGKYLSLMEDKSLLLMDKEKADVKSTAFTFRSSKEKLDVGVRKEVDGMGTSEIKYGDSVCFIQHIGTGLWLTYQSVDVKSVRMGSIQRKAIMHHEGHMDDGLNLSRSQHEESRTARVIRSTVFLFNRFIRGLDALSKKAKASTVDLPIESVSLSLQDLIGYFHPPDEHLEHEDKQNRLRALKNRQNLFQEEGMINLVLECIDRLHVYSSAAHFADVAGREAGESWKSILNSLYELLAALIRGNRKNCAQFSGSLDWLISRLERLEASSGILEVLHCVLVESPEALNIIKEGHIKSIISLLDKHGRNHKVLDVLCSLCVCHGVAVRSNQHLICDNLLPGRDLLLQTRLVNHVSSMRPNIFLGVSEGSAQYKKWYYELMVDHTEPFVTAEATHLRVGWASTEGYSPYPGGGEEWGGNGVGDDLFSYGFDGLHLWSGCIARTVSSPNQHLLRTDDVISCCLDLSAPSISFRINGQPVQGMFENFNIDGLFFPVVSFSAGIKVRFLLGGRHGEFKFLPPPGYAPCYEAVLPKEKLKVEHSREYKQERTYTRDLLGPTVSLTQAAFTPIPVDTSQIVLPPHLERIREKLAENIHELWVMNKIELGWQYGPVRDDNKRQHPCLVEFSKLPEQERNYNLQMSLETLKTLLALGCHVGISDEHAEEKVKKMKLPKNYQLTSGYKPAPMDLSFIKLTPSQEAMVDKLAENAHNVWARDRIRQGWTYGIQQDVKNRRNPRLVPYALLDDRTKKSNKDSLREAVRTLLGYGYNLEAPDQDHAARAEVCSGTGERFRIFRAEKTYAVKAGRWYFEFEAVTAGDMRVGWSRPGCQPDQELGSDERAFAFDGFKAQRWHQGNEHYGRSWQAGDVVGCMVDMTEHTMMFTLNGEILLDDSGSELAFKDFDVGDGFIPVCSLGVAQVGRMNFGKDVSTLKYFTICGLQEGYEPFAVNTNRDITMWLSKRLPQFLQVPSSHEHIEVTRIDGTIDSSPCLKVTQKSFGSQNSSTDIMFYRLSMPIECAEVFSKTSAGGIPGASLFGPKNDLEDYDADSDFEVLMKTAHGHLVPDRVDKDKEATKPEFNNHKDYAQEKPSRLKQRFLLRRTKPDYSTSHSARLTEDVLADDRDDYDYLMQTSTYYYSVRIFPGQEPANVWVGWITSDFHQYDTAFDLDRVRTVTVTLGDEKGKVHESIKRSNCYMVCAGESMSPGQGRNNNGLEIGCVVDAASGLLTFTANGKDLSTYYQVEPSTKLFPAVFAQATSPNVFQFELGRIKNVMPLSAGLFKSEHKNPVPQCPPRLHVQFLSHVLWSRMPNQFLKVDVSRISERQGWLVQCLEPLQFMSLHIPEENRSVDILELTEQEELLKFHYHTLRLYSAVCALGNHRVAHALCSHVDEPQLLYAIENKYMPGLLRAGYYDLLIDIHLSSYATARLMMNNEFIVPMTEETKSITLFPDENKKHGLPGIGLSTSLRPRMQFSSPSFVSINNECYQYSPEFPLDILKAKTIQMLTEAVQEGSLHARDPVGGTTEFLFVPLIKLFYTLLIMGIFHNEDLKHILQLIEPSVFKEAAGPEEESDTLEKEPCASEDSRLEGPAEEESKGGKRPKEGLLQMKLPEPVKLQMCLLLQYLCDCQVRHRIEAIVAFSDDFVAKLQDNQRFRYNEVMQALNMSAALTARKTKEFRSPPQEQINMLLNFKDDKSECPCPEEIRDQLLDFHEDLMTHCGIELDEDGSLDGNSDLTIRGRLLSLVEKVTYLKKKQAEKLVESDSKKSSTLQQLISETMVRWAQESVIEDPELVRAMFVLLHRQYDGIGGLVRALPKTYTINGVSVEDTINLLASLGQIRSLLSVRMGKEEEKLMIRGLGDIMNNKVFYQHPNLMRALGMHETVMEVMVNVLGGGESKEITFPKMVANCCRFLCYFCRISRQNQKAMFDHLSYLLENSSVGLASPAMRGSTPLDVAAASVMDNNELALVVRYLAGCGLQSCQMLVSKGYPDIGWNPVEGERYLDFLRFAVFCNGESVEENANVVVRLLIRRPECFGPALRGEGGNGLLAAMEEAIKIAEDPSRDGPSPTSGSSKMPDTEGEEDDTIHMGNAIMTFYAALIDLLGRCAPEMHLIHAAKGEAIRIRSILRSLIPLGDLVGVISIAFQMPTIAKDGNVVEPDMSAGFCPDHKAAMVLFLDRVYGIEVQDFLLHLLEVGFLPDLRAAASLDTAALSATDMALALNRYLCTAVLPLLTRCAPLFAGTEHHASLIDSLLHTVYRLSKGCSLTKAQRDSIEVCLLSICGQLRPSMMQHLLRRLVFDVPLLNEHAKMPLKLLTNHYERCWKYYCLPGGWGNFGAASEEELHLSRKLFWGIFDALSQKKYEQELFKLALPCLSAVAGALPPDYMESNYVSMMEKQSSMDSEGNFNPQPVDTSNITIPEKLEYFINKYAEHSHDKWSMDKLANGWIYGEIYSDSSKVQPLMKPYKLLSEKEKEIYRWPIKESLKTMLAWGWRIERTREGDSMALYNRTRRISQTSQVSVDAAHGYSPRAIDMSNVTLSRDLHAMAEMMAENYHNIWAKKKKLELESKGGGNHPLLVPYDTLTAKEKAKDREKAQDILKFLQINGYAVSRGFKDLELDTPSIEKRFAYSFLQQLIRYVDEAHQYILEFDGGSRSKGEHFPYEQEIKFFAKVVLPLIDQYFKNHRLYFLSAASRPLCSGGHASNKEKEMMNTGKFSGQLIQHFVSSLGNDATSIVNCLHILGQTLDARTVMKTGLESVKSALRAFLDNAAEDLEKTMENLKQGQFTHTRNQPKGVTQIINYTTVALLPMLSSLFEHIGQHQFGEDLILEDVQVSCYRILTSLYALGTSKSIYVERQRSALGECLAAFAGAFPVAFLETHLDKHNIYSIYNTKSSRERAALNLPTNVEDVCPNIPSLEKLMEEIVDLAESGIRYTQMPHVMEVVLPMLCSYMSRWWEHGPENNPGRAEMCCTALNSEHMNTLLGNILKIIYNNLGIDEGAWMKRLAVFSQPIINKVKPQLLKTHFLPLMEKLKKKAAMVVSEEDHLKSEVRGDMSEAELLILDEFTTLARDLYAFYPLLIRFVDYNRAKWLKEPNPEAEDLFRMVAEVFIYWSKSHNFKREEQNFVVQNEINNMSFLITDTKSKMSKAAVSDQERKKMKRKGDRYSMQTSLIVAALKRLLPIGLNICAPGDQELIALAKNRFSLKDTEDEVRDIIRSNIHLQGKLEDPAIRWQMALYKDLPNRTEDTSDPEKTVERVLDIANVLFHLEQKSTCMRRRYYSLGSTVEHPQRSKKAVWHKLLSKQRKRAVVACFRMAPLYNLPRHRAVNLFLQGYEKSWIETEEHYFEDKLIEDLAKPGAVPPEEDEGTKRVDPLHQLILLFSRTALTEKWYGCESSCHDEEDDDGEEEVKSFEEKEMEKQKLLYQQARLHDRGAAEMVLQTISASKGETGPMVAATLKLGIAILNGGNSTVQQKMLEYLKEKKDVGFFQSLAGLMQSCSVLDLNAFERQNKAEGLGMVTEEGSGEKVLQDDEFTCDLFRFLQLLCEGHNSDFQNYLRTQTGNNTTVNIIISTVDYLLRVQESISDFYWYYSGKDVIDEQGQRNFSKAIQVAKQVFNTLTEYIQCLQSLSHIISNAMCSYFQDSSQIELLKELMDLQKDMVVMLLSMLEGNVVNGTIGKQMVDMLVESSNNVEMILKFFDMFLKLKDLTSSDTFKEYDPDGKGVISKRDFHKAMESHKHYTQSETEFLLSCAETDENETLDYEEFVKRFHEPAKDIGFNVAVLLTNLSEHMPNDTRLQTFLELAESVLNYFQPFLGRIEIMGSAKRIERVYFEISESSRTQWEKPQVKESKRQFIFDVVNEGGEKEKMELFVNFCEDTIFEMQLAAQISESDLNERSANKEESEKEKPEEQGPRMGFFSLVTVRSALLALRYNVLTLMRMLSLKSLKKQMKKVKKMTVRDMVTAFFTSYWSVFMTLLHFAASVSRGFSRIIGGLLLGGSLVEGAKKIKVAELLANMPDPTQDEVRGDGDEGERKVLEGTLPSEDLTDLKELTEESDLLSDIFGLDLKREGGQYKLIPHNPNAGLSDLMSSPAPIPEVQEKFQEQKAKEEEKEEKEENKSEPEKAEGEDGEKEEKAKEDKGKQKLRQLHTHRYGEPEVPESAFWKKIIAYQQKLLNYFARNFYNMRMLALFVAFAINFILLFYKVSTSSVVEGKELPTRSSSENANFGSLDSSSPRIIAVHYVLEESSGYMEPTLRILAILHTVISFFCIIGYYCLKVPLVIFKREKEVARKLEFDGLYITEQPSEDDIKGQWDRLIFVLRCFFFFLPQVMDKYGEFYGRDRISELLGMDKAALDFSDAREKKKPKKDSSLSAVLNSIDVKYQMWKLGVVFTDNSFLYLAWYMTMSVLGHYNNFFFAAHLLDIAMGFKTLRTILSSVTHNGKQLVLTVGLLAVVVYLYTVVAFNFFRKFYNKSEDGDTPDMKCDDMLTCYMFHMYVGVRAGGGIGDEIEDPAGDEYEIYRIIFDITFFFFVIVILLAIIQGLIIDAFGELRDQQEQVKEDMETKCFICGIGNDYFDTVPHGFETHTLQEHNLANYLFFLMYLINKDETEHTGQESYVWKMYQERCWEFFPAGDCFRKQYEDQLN

- effect on [3H]-ryanodine binding ([1]; contracting 30 μM free Ca2+): did not elicit any effects
- effect on [3H]-ryanodine binding ([1]; relaxed 100 nM free Ca2+): did not elicit any effects
- effect on [3H]-ryanodine binding ([2]; contracting 30 μM free Ca2+): did not elicit any effects
- effect on [3H]-ryanodine binding ([2]; relaxed 100 nM free Ca2+): did not elicit any effects
Compound: N=c1c2ncn3c2ncn1[C@@H]1O[C@H](COP(=O)(O)OP(=O)(O)OC[C@H]2O[C@@H]3[C@H](O)[C@@H]2O)[C@@H](O)[C@H]1O [cADPR, cyclic adenosine 5′-diphosphate ribose]

Compound: N=c1c2cc(Br)n3c2ncn1[C@@H]1O[C@H](COP(=O)(O)OP(=O)(O)OC[C@H]2O[C@@H]3C(O)[C@H]2O)C(O)C1O (some centres unmarked) [8-Br-7-deaza-cADPR]
- mode of inhibition of cADPR action [3]: competitive inhibitors

Compound: 8-Br-cADPR
- effect on generation of cardiomyocytes [4]: promoted the generation of cardiomyocytes

Compound: NC(=S)c1ccc[n+]([C@@H]2O[C@H](COP(=O)([O-])OP(=O)(O)OC[C@H]3O[C@@H](n4cnc5c(N)ncnc54)[C@H](OP(=O)(O)O)[C@@H]3O)[C@@H](O)[C@H]2O)c1 [thio-NADP]
- effect on NAADP-evoked Ca2+ responses in screen [5]: selectively desensitized

Compound: CNc1ccc2oc(C[C@H]3O[C@@]4(CC[C@H]3C)O[C@H]([C@H](C)C(=O)c3ccc[nH]3)[C@H](C)C[C@H]4C)nc2c1C(=O)O [A23187]
- effect on cADPR-evoked Ca2+ responses in primary screen ([3]; 25 μM, positive control): inhibited
- effect on NAADP-evoked Ca2+ responses in screen [5]: inhibited

- IC50 ([3]; read-out: IC50, inhibition of cADPR-evoked Ca2+ release, sea urchin egg homogenate, cADPR 300 nM): 260 ± 23 nM
- effect on [3H]-ryanodine binding ([1]; contracting 30 μM free Ca2+): inhibited
- effect on [3H]-ryanodine binding ([1]; relaxed 100 nM free Ca2+): inhibited
- effect on [3H]-ryanodine binding ([2]; contracting 30 μM free Ca2+): inhibited
- effect on [3H]-ryanodine binding ([2]; relaxed 100 nM free Ca2+): inhibited
Compound: CC1=C(C(=O)OC2CCCCC2)C(c2ccc([N+](=O)[O-])cc2)C2=C(CC(C)(C)CC2=O)N1 (centres unmarked) [FLI-06, cyclohexyl 2,7,7-trimethyl-4-(4-nitrophenyl)-5-oxo-1,4,5,6,7,8-hexahydroquinoline-3-carboxylate]
- effect on ryanodine-evoked Ca2+ release [6]: blocked
- intrinsic agonist activity (Ca2+ elevation without cADPR) [7]: did not result from any intrinsic agonist activity
- effect on cADPR-evoked Ca2+ signals ([3]; cADPR 300 nM): blocked
- mode of inhibition of cADPR action [3]: non-competitive inhibition
- effect on NAADP-evoked Ca2+ release [8]: did not impact
- effect on caffeine-evoked Ca2+ release [9]: blocked
- contraction phenotype [10]: earlier contraction phenotype
- expression of cardiomyocyte-specific troponin T [10]: enhanced expression
- effect on IP3-evoked Ca2+ release [11]: did not impact
- effect on cADPR-evoked Ca2+ transient [12]: reduced

Compound: COCCOC(=O)C1=C(C)NC(C)=C(C(=O)OC(C)C)C1c1cccc([N+](=O)[O-])c1 (centres unmarked) [nimodipine, 3-O-(2-methoxyethyl) 5-O-propan-2-yl 2,6-dimethyl-4-(3-nitrophenyl)-1,4-dihydropyridine-3,5-dicarboxylate]
- inhibition of cADPR-evoked Ca2+ signals ([3]; 25 μM): ~5%

Compound: COC(=O)C1=C(C)NC(C)=C(C(=O)OC)C1c1ccccc1[N+](=O)[O-] [nifedipine, dimethyl 2,6-dimethyl-4-(2-nitrophenyl)-1,4-dihydropyridine-3,5-dicarboxylate]
- inhibition of cADPR-evoked Ca2+ signals ([3]; 25 μM): ~3%
